From ChEMBL document CHEMBL5724801, “EUbOPEN Chemogenomics Library - Multiplex” (2024)
“And” between values parts separate entries of the source, which are not always exact repeats. Equal entries are not always repeated.

System: Fibroblast
Experiment: Multiplex assay against human fibroblast
Assay type: toxicity, cell-based
Procedure, shortened: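 On a CQ1 microscope at 37°C and 5% CO2, live cells were imaged after compound addition. They had been stained at seeding with Hoechst33342, BioTracker Green Microtubule Cytoskeleton Dye, MitoTracker Red and Annexin V Alexa Fluor 680. CellPathfinder machine-learning gating assigned cells to Hoechst high-intensity objects or normal cells, normal cells to healthy, pyknosed or fragmented nuclei, and pyknosed cells to mitotic or apoptotic. Tubulin, mitochondrial-mass and membrane-permeability phenotypes are per cents of healthy-nucleus cells.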

[1] = 12 h, 1 µM, compound concentration 1 uM
[2] = 12 h, 10 µM, compound concentration 10 uM
[3] = 24 h, 1 µM, compound concentration 1 uM
[4] = 24 h, 10 µM, compound concentration 10 uM
[5] = 48 h, 1 µM, compound concentration 1 uM
[6] = 48 h, 10 µM, compound concentration 10 uM

Question: Which results are given for `CN1CCC(C(=O)c2cccc(NC(=O)c3c(F)cc(F)cc3F)n2)CC1`?
Answer: Population Apoptotic (%) [1]: 28% and 40%; Population Fragmented Nuclei (%) [1]: 16% and 28%; Population Healthy Nuclei (%) [1]: 64% and 53%; Population Hoechst High Intensity Objects (%) [1]: 3% and 2%; Population Membrane Permeable-Phenotype (%) [1]: 1% and 5%; Population Mitochondria Different-Phenotype (%) [1]: 4% and 10%; Population Mitotic Cells (%) [1]: 71% and 60%; Population Normal (%) [1]: 96% and 97%; Population Pyknosed Nuclei (%) [1]: 18%; Population Tubulin-Different-Phenotype (%) [1]: 28% and 43%; Total Cell Count [1]: 153 and 142; Population Apoptotic (%) [2]: 32% and 36%; Population Fragmented Nuclei (%) [2]: 12% and 23%; Population Healthy Nuclei (%) [2]: 74% and 54%; Population Hoechst High Intensity Objects (%) [2]: 4%; Population Membrane Permeable-Phenotype (%) [2]: 1% and 6%; Population Mitochondria Different-Phenotype (%) [2]: 7% and 6%; Population Mitotic Cells (%) [2]: 67% and 63%; Population Normal (%) [2]: 95%; Population Pyknosed Nuclei (%) [2]: 13% and 22%; Population Tubulin-Different-Phenotype (%) [2]: 42% and 63%; Total Cell Count [2]: 266 and 142; Population Apoptotic (%) [3]: 45% and 40%; Population Fragmented Nuclei (%) [3]: 12% and 34%; Population Healthy Nuclei (%) [3]: 74% and 43%; Population Hoechst High Intensity Objects (%) [3]: 1%; Population Membrane Permeable-Phenotype (%) [3]: 0% and 6%; Population Mitochondria Different-Phenotype (%) [3]: 2% and 10%; Population Mitotic Cells (%) [3]: 55% and 59%; Population Normal (%) [3]: 98%; Population Pyknosed Nuclei (%) [3]: 12% and 21%; Population Tubulin-Different-Phenotype (%) [3]: 21% and 45%; Total Cell Count [3]: 156 and 148; Population Apoptotic (%) [4]: 54% and 37%; Population Fragmented Nuclei (%) [4]: 13% and 30%; Population Healthy Nuclei (%) [4]: 71% and 50%; Population Hoechst High Intensity Objects (%) [4]: 3% and 2%; Population Membrane Permeable-Phenotype (%) [4]: 0% and 5%; Population Mitochondria Different-Phenotype (%) [4]: 6% and 8%; Population Mitotic Cells (%) [4]: 45% and 62%; Population Normal (%) [4]: 96% and 97%; Population Pyknosed Nuclei (%) [4]: 14% and 19%; Population Tubulin-Different-Phenotype (%) [4]: 37% and 65%; Total Cell Count [4]: 258 and 153; Population Apoptotic (%) [5]: 71% and 56%; Population Fragmented Nuclei (%) [5]: 16% and 42%; Population Healthy Nuclei (%) [5]: 74% and 46%; Population Hoechst High Intensity Objects (%) [5]: 3% and 2%; Population Membrane Permeable-Phenotype (%) [5]: 0% and 5%; Population Mitochondria Different-Phenotype (%) [5]: 1% and 5%; Population Mitotic Cells (%) [5]: 28% and 43%; Population Normal (%) [5]: 96% and 97%; Population Pyknosed Nuclei (%) [5]: 8% and 10%; Population Tubulin-Different-Phenotype (%) [5]: 25% and 67%; Total Cell Count [5]: 164 and 156; Population Apoptotic (%) [6]: 71% and 54%; Population Fragmented Nuclei (%) [6]: 17% and 36%; Population Healthy Nuclei (%) [6]: 71% and 55%; Population Hoechst High Intensity Objects (%) [6]: 5% and 3%; Population Membrane Permeable-Phenotype (%) [6]: 0% and 3%; Population Mitochondria Different-Phenotype (%) [6]: 7% and 3%; Population Mitotic Cells (%) [6]: 28% and 45%; Population Normal (%) [6]: 94% and 96%; Population Pyknosed Nuclei (%) [6]: 10% and 7%; Population Tubulin-Different-Phenotype (%) [6]: 40% and 69%; Total Cell Count [6]: 272 and 152

Question: For `COc1c(C)cc(NC(=O)c2nn(Cc3ccc(F)cc3)c3c2CN(C(=O)c2ccc[nH]2)C[C@]3(C)C(N)=O)cc1C`, which “Population Apoptotic (%)” value [1] is on record?
Answer: Its value is 42% and 46%.

Question: What about the “Population Fragmented Nuclei (%)” value [1] of the same molecule?
Answer: Its value is 21% and 16%.

Question: What about the “Population Healthy Nuclei (%)” value [1] of the same molecule?
Answer: Its value is 58% and 51%.

Question: And the “Population Hoechst High Intensity Objects (%)” value [1]?
Answer: Its value is 2% and 3%.

Question: What about the “Population Membrane Permeable-Phenotype (%)” value [1] of the same molecule?
Answer: Its value is 1% and 6%.

Question: What about the “Population Mitochondria Different-Phenotype (%)” value [1] of the same molecule?
Answer: The value was 18% and 11%.

Question: What about the “Population Mitotic Cells (%)” value [1] of the same molecule?
Answer: The value was 57% and 53%.

Question: And the “Population Normal (%)” value [1]?
Answer: The value was 97% and 96%.

Question: And the “Population Pyknosed Nuclei (%)” value [1]?
Answer: The value was 20% and 31%.

Question: What about the “Population Tubulin-Different-Phenotype (%)” value [1] of the same molecule?
Answer: Its value is 64% and 72%.

Question: What about the “Total Cell Count” value [1] of the same molecule?
Answer: The value was 95 and 86.

Question: What about the “Population Apoptotic (%)” value [2] of the same molecule?
Answer: The value was 47% and 52%.

Question: What about the “Population Fragmented Nuclei (%)” value [2] of the same molecule?
Answer: The value was 12% and 29%.

Question: And the “Population Healthy Nuclei (%)” value [2]?
Answer: The value was 58% and 38%.

Question: What about the “Population Hoechst High Intensity Objects (%)” value [2] of the same molecule?
Answer: Its value is 1% and 2%.

Question: What about the “Population Membrane Permeable-Phenotype (%)” value [2] of the same molecule?
Answer: The value was 0% and 6%.

Question: What about the “Population Mitochondria Different-Phenotype (%)” value [2] of the same molecule?
Answer: The value was 25% and 30%.

Question: What about the “Population Mitotic Cells (%)” value [2] of the same molecule?
Answer: Its value is 52% and 47%.

Question: What about the “Population Normal (%)” value [2] of the same molecule?
Answer: Its value is 98% and 97%.

Question: What about the “Population Pyknosed Nuclei (%)” value [2] of the same molecule?
Answer: The value was 29% and 32%.

Question: And the “Population Tubulin-Different-Phenotype (%)” value [2]?
Answer: The value was 90%.

Question: And the “Total Cell Count” value [2]?
Answer: The value was 166 and 115.

Question: And the “Population Apoptotic (%)” value [3]?
Answer: Its value is 66% and 48%.

Question: What about the “Population Fragmented Nuclei (%)” value [3] of the same molecule?
Answer: The value was 25% and 31%.

Question: And the “Population Healthy Nuclei (%)” value [3]?
Answer: The value was 61% and 38%.

Question: What about the “Population Hoechst High Intensity Objects (%)” value [3] of the same molecule?
Answer: Its value is 3% and 6%.

Question: What about the “Population Membrane Permeable-Phenotype (%)” value [3] of the same molecule?
Answer: The value was 1% and 8%.

Question: What about the “Population Mitochondria Different-Phenotype (%)” value [3] of the same molecule?
Answer: The value was 17%.

Question: What about the “Population Mitotic Cells (%)” value [3] of the same molecule?
Answer: The value was 33% and 51%.

Question: What about the “Population Normal (%)” value [3] of the same molecule?
Answer: Its value is 96% and 93%.

Question: And the “Population Pyknosed Nuclei (%)” value [3]?
Answer: The value was 12% and 30%.

Question: What about the “Population Tubulin-Different-Phenotype (%)” value [3] of the same molecule?
Answer: The value was 45% and 67%.

Question: And the “Total Cell Count” value [3]?
Answer: The value was 96 and 95.

Question: And the “Population Apoptotic (%)” value [4]?
Answer: Its value is 65% and 43%.

Question: And the “Population Fragmented Nuclei (%)” value [4]?
Answer: Its value is 14% and 30%.

Question: What about the “Population Healthy Nuclei (%)” value [4] of the same molecule?
Answer: The value was 64% and 47%.

Question: What about the “Population Hoechst High Intensity Objects (%)” value [4] of the same molecule?
Answer: Its value is 3% and 4%.

Question: What about the “Population Membrane Permeable-Phenotype (%)” value [4] of the same molecule?
Answer: Its value is 0% and 8%.

Question: And the “Population Mitochondria Different-Phenotype (%)” value [4]?
Answer: Its value is 47% and 26%.

Question: What about the “Population Mitotic Cells (%)” value [4] of the same molecule?
Answer: Its value is 34% and 56%.

Question: And the “Population Normal (%)” value [4]?
Answer: The value was 96% and 95%.

Question: What about the “Population Pyknosed Nuclei (%)” value [4] of the same molecule?
Answer: Its value is 20% and 21%.

Question: What about the “Population Tubulin-Different-Phenotype (%)” value [4] of the same molecule?
Answer: The value was 90% and 82%.

Question: And the “Total Cell Count” value [4]?
Answer: Its value is 159 and 110.

Question: What about the “Population Apoptotic (%)” value [5] of the same molecule?
Answer: The value was 87% and 70%.

Question: What about the “Population Fragmented Nuclei (%)” value [5] of the same molecule?
Answer: The value was 29% and 34%.

Question: What about the “Population Healthy Nuclei (%)” value [5] of the same molecule?
Answer: Its value is 61% and 45%.

Question: What about the “Population Hoechst High Intensity Objects (%)” value [5] of the same molecule?
Answer: Its value is 7% and 5%.

Question: What about the “Population Membrane Permeable-Phenotype (%)” value [5] of the same molecule?
Answer: Its value is 0% and 10%.

Question: What about the “Population Mitochondria Different-Phenotype (%)” value [5] of the same molecule?
Answer: Its value is 10%.

Question: And the “Population Mitotic Cells (%)” value [5]?
Answer: The value was 12% and 29%.

Question: What about the “Population Normal (%)” value [5] of the same molecule?
Answer: The value was 92% and 94%.

Question: What about the “Population Pyknosed Nuclei (%)” value [5] of the same molecule?
Answer: Its value is 8% and 19%.

Question: What about the “Population Tubulin-Different-Phenotype (%)” value [5] of the same molecule?
Answer: Its value is 45% and 69%.

Question: What about the “Total Cell Count” value [5] of the same molecule?
Answer: The value was 99 and 91.

Question: And the “Population Apoptotic (%)” value [6]?
Answer: The value was 60% and 77%.

Question: And the “Population Fragmented Nuclei (%)” value [6]?
Answer: The value was 22% and 41%.

Question: What about the “Population Healthy Nuclei (%)” value [6] of the same molecule?
Answer: Its value is 60% and 51%.

Question: What about the “Population Hoechst High Intensity Objects (%)” value [6] of the same molecule?
Answer: The value was 4% and 2%.

Question: What about the “Population Membrane Permeable-Phenotype (%)” value [6] of the same molecule?
Answer: The value was 0% and 3%.

Question: And the “Population Mitotic Cells (%)” value [6]?
Answer: Its value is 39% and 22%.

Question: And the “Population Normal (%)” value [6]?
Answer: Its value is 95% and 97%.

Question: What about the “Population Pyknosed Nuclei (%)” value [6] of the same molecule?
Answer: Its value is 17% and 7%.

Question: And the “Population Tubulin-Different-Phenotype (%)” value [6]?
Answer: Its value is 92% and 75%.

Question: And the “Total Cell Count” value [6]?
Answer: Its value is 166 and 122.
